# This is a sample that favours compounds with a hit; in the whole collection about 1.6% have one here.
# SIAE primary – blocks human sialic acid acetylesterase. SIAE FP-Rh probe binding, fluorescence polarization. Q9HAT2. inhibition, % at 9.66 µM. hit rate 0.69% among 370,000. AID 1053197;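 active means inhibition above a cutoff: mean of compounds within the control limits plus 3 SD of those, cut at about 17% in these data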
# Target sequence (Q9HAT2 whole entry, looked up): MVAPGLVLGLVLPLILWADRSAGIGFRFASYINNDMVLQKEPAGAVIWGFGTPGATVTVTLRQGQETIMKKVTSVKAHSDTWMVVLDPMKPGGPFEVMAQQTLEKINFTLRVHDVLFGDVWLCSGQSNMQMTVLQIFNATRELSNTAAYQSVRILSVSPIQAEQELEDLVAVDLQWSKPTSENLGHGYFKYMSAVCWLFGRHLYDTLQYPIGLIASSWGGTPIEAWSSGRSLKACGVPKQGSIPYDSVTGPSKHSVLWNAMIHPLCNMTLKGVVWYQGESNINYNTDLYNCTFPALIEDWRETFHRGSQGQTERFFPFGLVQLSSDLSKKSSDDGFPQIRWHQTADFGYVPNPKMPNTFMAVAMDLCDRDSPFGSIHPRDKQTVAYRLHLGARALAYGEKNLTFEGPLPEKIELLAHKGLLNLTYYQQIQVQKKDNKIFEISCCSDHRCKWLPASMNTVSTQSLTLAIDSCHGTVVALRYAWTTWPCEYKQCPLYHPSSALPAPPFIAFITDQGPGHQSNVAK
# DAGLB inhibitor – diacylglycerol lipase beta (human) inhibition; hit rate 0.059% among 340,000; HEK293T DAGLB membrane lysate, EnzChek fluorogenic substrate; AID 504411; Q8NCG7; inhibition, % at 5.17 µM; in the data active means inhibition above about 34%
# TCR CD3 inh – human TCR-CD3 binding inhibition. TAMRA-labeled TCR probe fluorescence, biochemical. inhibition, % at 9.4 µM. hit rate 0.37% among 360,000. AID 651800; in the data active means inhibition above about 19%;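 further: recombinant mutant TCR 2C K166C tagged with TAMRA read by polarization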
# mABHD4 FP – inhibits mouse alpha/beta hydrolase domain 4; inhibition, % at 8.92 µM; purified mABHD4, FP-Rh probe fluorescence polarization; Q8VD66; hit rate 0.54% among 370,000; AID 720543;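 active means inhibition exceeding the mean over every tested compound plus 3 SD, cut at about 30% in these data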
#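 Assay system: Wild-type mouse ABHD4 protein | Medium: HEPES pH 7.0 buffer, 150 mM NaCl, 0.01% Pluronic F-127 | Incubation: Enzyme–compound pre-incubation 45 min, then probe 60 min, both 25 °C | Technique: Fluorescence polarization with parallel and perpendicular emission, 525/598 nm | Evaluation: % inhibition of FP-Rh probe binding versus controls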
# HTRA1 inhibitor – inhibitors of human serine peptidase HTRA1; Q92743; recombinant HTRA1, FP-rhodamine activity-based probe, fluorescence polarization; inhibition, % at 5.96 µM; hit rate 0.5% among 340,000; in the data active means inhibition above about 36%
# SIAE inh conf – confirmation of human SIAE inhibitors; shares compounds with SIAE primary; inhibition, % at 9.66 µM; hit rate 13% among 2,300; SIAE FP-Rh activity-based probe, fluorescence polarization; AID 1117263;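 active means mean inhibition of the replicates above the hit cutoff set in the primary screen, cut at about 17% in these data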;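 further: inhibitors lower polarization as more probe stays unbound to SIAE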
# Numbers stand for hits; 0 = inactive; - = no result given.
SMILES,SIAE primary,DAGLB inhibitor,TCR CD3 inh,mABHD4 FP,HTRA1 inhibitor,SIAE inh conf
CCOC(=O)C1=NN(C(=O)c2ccccc2)C(O)(c2ccc(C)cc2)C1 (stereo not drawn),0,0,0,0,0,-
O=C(NN=C1CCCC1)c1cc(Br)ccc1O,0,0,0,0,0,-
COc1cc(/C=N/NC(=O)CCn2c3ccccc3c3ccccc32)ccc1O,18.2,0,0,0,0,0
COc1ccc(NS(=O)(=O)c2cc(NC(=O)c3cccs3)ccc2N2CCCC2)cc1,26.0,0,0,0,0,0
NC(Cc1ccc(C(F)(F)F)cc1)c1csc(NC(=O)Nc2ccccc2)n1 (stereo not drawn),0,-,0,0,-,-
Nc1ccc(NC(=S)Nc2ccccc2)cc1,17.2,0,0,0,0,0
CCOC(=O)[C@]12CCCC=C1N(Cc1ccc(OC)cc1)C(=O)[C@@H]2CC(=O)NCC12CC3CC(CC(C3)C1)C2,0,-,-,0,-,-
COc1ccc(NS(=O)(=O)c2cccs2)cc1S(=O)(=O)N1CCCCC1,19.4,0,0,0,0,0
CCOC(=O)C(C)N1CC(=O)N(c2ccccc2)C1=O (stereo not drawn),17.6,0,0,0,0,0
Oc1ccc(Br)cc1C=Nc1ccc(Cl)cc1,0,0,0,0,0,-
CC(=O)NNc1cc(N2CCOCC2)nc(N2CCOCC2)n1,25.4,0,0,0,0,0
COC(=O)CCCC1=CC2=CC(=O)C(C)(OC(=O)c3cccs3)C(=O)C2=CN1CCc1c[nH]c2ccccc12 (stereo not drawn),0,0,0,0,0,-
COC(=O)[C@]12C[C@H](CC(=O)NCCc3ccccc3OC)C(=O)N(Cc3ccc(Cl)cc3Cl)C1=C[C@H](C(C)C)O[C@@H]2C1CC1,0,-,-,0,-,-
CC(=O)OCCC(CC(C)C)NC(=O)[C@H](CC(C)C)NC(=O)OCc1ccccc1 (stereo partly drawn),0,-,-,0,-,-
CC1CC1C(=O)OCC(=O)NCc1ccc(Cl)cc1 (stereo not drawn),0,0,0,0,0,-
c1ccc(Nc2nc(NCc3ccco3)c3ccccc3n2)cc1,0,0,0,0,0,-
CC(Sc1nnc(NC2CC2)s1)C(=O)Nc1ccc(S(N)(=O)=O)cc1 (stereo not drawn),0,0,0,0,0,-
C/C(=C\C(=O)c1ccccc1)Nc1ccc(Br)c(Cl)c1,18.3,0,0,0,0,0
N#CCS(=O)(=O)c1cccc[n+]1[O-],0,-,0,0,-,-
CCCOc1ccc(C(=O)N/N=C/c2c[nH]c3ccc(Br)cc23)cc1,19.4,0,0,0,0,0
CCc1cc2c(nc1CC)CCCN2S(=O)(=O)c1ccccc1,0,-,0,0,-,-
CCOC(=O)C1=C(O)/C(=C\c2ccc(CNS(=O)(=O)c3ccc(Br)cc3)o2)N=C1C,17.7,0,0,0,0,0
COc1ccc(CNC(=O)COC(=O)C2CC2C)cc1OC (stereo not drawn),23.9,0,0,0,0,0
CCOC(=O)[C@@]12CCCC3=C1N(CCC3)C(=O)[C@H]2CC(=O)NCC12CC3CC(CC(C3)C1)C2,0,-,-,0,-,-
COc1ccc(CC2=CC(=O)c3ccccc3C2=O)cc1,17.9,0,0,0,0,0
SMILES,SIAE primary,DAGLB inhibitor,TCR CD3 inh,mABHD4 FP,HTRA1 inhibitor,SIAE inh conf
CC(C)(C)OC(=O)NCc1cc2c(cc1/C=C/S(=O)(=O)NCc1ccc(F)cc1)OCO2,0,-,-,0,-,-
CCOC(=O)/C(=C\c1c[nH]c2ccccc12)NC(C)=O,17.8,0,0,0,0,0
COc1cc(/C=N/NC(=O)C2(O)c3ccccc3-c3ccccc32)ccc1O,0,0,0,0,0,-
Cc1cc(C(=O)O)c2ccccc2n1,0,0,0,0,0,-
O=C(Nc1ccccc1)c1cn2ccccc2n1,17.6,0,0,0,0,0
COC(=O)c1cc2c(c3c4cc(OC)ccc4n(S(=O)(=O)c4cccc(C)c4)c13)C(=O)N(Cc1ccc(C(F)(F)F)cc1)C2,0,-,0,0,-,-
CC(Sc1nnc(NCc2ccccc2)s1)C(=O)Nc1ccc2c(c1)C(=O)c1ccccc1C2=O (stereo not drawn),17.9,0,0,0,0,0
O=C(O)c1cc(Cl)c2c(c1)[C@@H]1C=CC[C@@H]1[C@H](c1ccc(S(=O)(=O)N3CCOCC3)cc1)N2,-,0,-,-,0,-
CCN(CC)C(=O)CC[C@@H]1CC[C@]2(CCCN(Cc3cccc4ccccc34)C2)O1,0,-,-,0,-,-
O=C(Cc1ccccc1)N/N=C/c1cc(Br)cs1,0,0,0,0,0,-
CCCn1c(=O)[nH]c(=O)c2c1nc(-c1ccc(C#N)cc1)n2CCOC,17.5,0,0,0,0,0
Cc1cc(N2CCNC[C@H]2C)ccc1N1C[C@@H](C)O[C@@H](C)C1,0,-,0,0,-,-
Cc1ccc(Nc2nc(N)nc(N)c2N=O)cc1Cl,0,-,0,0,-,-
COc1cc(N)c2ncccc2c1SC,0,0,0,0,0,-
Cn1cc(S(=O)(=O)N2CCN(c3ccccc3)CC2)c(=O)n(C)c1=O,60.3,0,0,0,0,0
C[C@H]1COc2cc(Br)ccc2S(=O)(=O)N1Cc1cn(Cc2ccccc2)nn1,0,-,-,0,-,-
COc1ccc2c(c1)CN1C(=O)N(C3CCCC3)S(=O)(=O)CC21 (stereo not drawn),0,-,-,0,-,-
CC(=O)Nc1ccc(NC(=O)c2ccccc2C)cc1,18.2,0,0,0,0,0
COc1ccc(N2CC(C(=O)N/N=C/c3c[nH]c4ccccc34)CC2=O)cc1 (stereo not drawn),0,0,0,0,0,-
Cc1ccc(S(=O)(=O)N2CCN(c3ccccc3)CC2)c(C)c1,22.3,0,0,0,0,0
Cc1cc(N2CCN(C(=O)OC(C)(C)C)C[C@H]2C)ccc1N1CCS(=O)(=O)CC1,0,-,0,0,-,-
Nc1nc2c(ncn2[C@@H]2O[C@H](C(=O)NCC3CCCCC3)[C@@H](O)[C@H]2O)c(=O)[nH]1,0,-,0,0,-,-
C/C(=N/Nc1ccnc2cc(Cl)ccc12)c1ccc(O)cc1,37.1,0,0,0,0,0
O=C(CSc1nc2ccccc2c(=O)[nH]1)c1ccc(O)cc1O,0,0,0,0,0,-
O=C(CSc1ccc(-c2ccco2)nn1)Nc1ccc(F)cc1F,18.8,0,0,0,0,0
SMILES,SIAE primary,DAGLB inhibitor,TCR CD3 inh,mABHD4 FP,HTRA1 inhibitor,SIAE inh conf
CN(C)S(=O)(=O)c1ccc(-c2csc(N/N=C/c3ccc(O)cc3)n2)cc1,19.7,0,0,0,0,23.7
CSCc1cc(N2CCCC2)nc(-c2ccccc2)n1,18.5,0,0,0,0,0
O=c1[nH]c2cc3c(cc2cc1CN(Cc1ccc2c(c1)OCO2)Cc1nnnn1CC1CCCO1)OCO3 (stereo not drawn),59.3,0,0,0,0,0
Cc1ccc(-c2cc(-c3nnc(SCC(=O)N4c5ccccc5Sc5ccc(Cl)cc54)n3N)[nH]n2)cc1,0,-,-,0,-,-
NC(=S)NNc1ccnc2cc(Cl)ccc12,19.6,0,0,0,0,0
CCCCNS(=O)(=O)CC1NCCc2ccccc21 (stereo not drawn),0,-,-,0,-,-
NC(Cc1ccc(C(F)(F)F)cc1)c1csc(NC(=O)Nc2ccccc2Cl)n1 (stereo not drawn),19.6,-,0,0,-,21.4

# From PubChem BioAssay
